Assay outcomes (PubChem)
OXTR agonist – agonists of human oxytocin receptor; CHO-OTR cells, Fluo-8 calcium fluorescence; normalized: DMSO 0%, oxytocin 100%; 0.32% of 320,000 active; P30559; AID 2435; activation, % at 3 µM;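 active means activation above the mean of all tested compounds plus 3 SD, cutoff set per screening run, cut at about 20% in these data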;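 further: peak over basal fluorescence ratio from a 100 s FLIPR kinetic read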
Target sequence (P30559 whole entry, looked up): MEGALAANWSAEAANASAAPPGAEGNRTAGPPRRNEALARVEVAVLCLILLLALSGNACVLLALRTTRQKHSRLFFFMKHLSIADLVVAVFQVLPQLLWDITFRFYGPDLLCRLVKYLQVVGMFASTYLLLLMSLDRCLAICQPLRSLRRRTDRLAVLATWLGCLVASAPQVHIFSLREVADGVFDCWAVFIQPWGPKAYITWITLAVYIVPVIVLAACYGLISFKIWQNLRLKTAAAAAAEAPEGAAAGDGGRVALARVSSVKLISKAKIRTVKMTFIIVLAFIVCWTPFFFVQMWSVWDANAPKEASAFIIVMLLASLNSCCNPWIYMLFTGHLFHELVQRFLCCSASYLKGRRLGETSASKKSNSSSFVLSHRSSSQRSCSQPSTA
OXTR potentiator – potentiators of human oxytocin receptor; CHO-OTR cells, Fluo-8 calcium fluorescence, potentiator mode; 0% = oxytocin EC15, 100% = EC100; activation, % at 3 µM; 0.061% of 320,000 active; AID 2445;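 active means activation above that plate's cutoff, the mean activation of tested compounds plus 3 SD, cut at about 6.6% in these data, passing the limit was not always enough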;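 further: 100% uses oxytocin at 75 nM as the full agonist control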
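Assay system: CHO cell line stably expressing human OTR | Also added: Oxytocin at about EC15, sub-maximal agonist stimulus | Times: Compound 6 min at room temperature before oxytocin, 100 s read | Measured by: Fluo-8 intracellular calcium fluorescence, ex 470-495, em 515-575 nm | Controls: EC15 oxytocin alone as 0%, 75 nM oxytocin as 100%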
TAAR1 agonist – agonists of human TAAR1. Q96RJ0. AID 624467. 0.99% of 360,000 active. activation, % at 3 µM. CHO RD-HGA16 TAAR1, Fluo-8 calcium fluorescence; vehicle wells 0%, saturating PEA agonist 100%;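 active means activation above the mean activation of all test compounds in the run plus 3 SD, cut at about 38% in these data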
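System: CHO RD-HGA16 cells carrying human TAAR1 plus Gα16; Incubation: 17-24 h seeding, 75 min 37 °C dye, 30 min RT; Measured by: Fluo-8 fluorescence, 5 s baseline then 140 s kinetic read; Control set: DMSO and PEA EC100; Replication: single well for each compound.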
V1aR counter – activates human V1a receptor in oxytocin agonist counter-screen; P37288; CHO-V1R cells, Fluo-8 calcium fluorescence, agonist mode; 0% DMSO, 100% 3 nM vasopressin; activation, % at 3 µM; 0.25% of 320,000 active; AID 2797;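 active means activation above the mean activation of all tested compounds plus 3 SD, per screening run, cut at about 20% in these data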;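 further: signal is peak over basal fluorescence ratio across a 100 second FLIPR read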
TAAR1 antagonist – human TAAR1 antagonism. CHO RD-HGA16 TAAR1, Fluo-8 calcium fluorescence, antagonist. inhibition, % at 3 µM. 1.5% of 360,000 active;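 active means inhibition above a per-plate cutoff, the mean inhibition of test compounds on that plate plus 3 SD, cut at about 49% in these data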;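 further: 0% = DMSO plus EC80 beta-PEA response and 100% = DMSO alone without agonist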
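Test system – hTAAR1-expressing CHO RD-HGA16 cells, Gα16-coupled · Also added – β-PEA at EC80 concentration, post-compound challenge · Compound – 3 µM, single point · Incubation – dye loading 75 min at 37 °C, then 30 min room temperature · Measured by – Fluo-8 intracellular calcium dye fluorescence, real-time kinetic reads · Benchmarks – vehicle and agonist controls · Replicates – singlicate, one well per test compound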
Numbers without * were called inactive; . = no result shown. In the library only some 2.3% were active in any assay of this set; here they are far more common.

SMILES | OXTR agonist | OXTR potentiator | TAAR1 agonist | V1aR counter | TAAR1 antagonist
Cc1cc(C)c2c(n1)SCC(=O)N2CC(=O)Nc1cc(F)ccc1F | -0.7 | -1.3 | 0.2 | 0.7 | 5.3
CC(C)Cc1ccc([C@H](C)C(=O)O)cc1 | 0.6 | -8.5 | 0.8 | -0.5 | 5.7
COc1ccccc1CN1CC(C(=O)NCCN(C)CCc2ccccc2)CCC1=O (stereo not drawn) | 0.4 | 10.4 | 38.8* | 0.0 | -23.6
CCOC(=O)c1sc(NC(=O)c2cc(-c3ccccc3C)nc3ccccc23)c(C#N)c1C | 12.8 | -15.8 | 15.1 | 9.6 | -4.7
O=C(NCCCN1CCOCC1)c1cc(-c2ccc(F)cc2)no1 | 0.2 | -2.7 | 1.5 | 0.8 | -11.2
COc1ccccc1CCNC(=O)C(=O)NCC1OCCN1S(=O)(=O)c1ccc(OC)c(OC)c1 (stereo not drawn) | 1.4 | -4.4 | 40.5* | 2.6 | -16.5
O=C(/C=C/c1cccs1)N1CCC2(CC1)Oc1ccc(Cl)cc1C(=O)C21CC(c2cccnc2)=NO1 (stereo not drawn) | 5.3 | -12.1 | 20.4 | 1.0 | 52.6*
COc1cc(OC)cc(C(=O)Nc2nc(CC(=O)NCc3ccccc3OC)cs2)c1 | -2.8 | -11.9 | 5.9 | -1.8 | 55.7*
Cc1ccccc1S(=O)(=O)Cc1ccc(C(=O)NC(C)c2ccc3c(c2)OCCO3)o1 (stereo not drawn) | 1.7 | -16.8 | 8.3 | 1.1 | 36.0
CN(C)c1ccc(C(C(=O)NCC2CCCO2)N(C(=O)c2snc(C(N)=O)c2N)c2ccccc2)cc1 (stereo not drawn) | 0.2 | -8.1 | 22.3 | 1.3 | 51.7*
Cc1cc(C(=O)CSc2nc3ccccc3[nH]2)c(C)n1CC1CCCO1 (stereo not drawn) | 15.0 | -13.2 | 31.7 | 11.2 | 72.4*
Cc1ccccc1/C=N/NC(=O)Cn1cnc([N+](=O)[O-])n1 | 0.9 | -16.0 | 1.1 | 0.5 | -6.8
COc1cccc(N(C(=O)c2snc(C(N)=O)c2N)C(C(=O)NCc2ccccc2)c2ccc(O)cc2)c1 (stereo not drawn) | 1.8 | -12.4 | 9.2 | 1.5 | 54.0*
Cc1cc(C)c(NC(=O)CCc2c(C)noc2C)c(C)c1 | 0.2 | 2.2 | 0.6 | 0.0 | 2.4
Cc1ccc(NS(=O)(=O)c2ccc(OCC(=O)NCc3ccco3)cc2)cc1 | 11.8 | -18.8 | 40.3* | 12.2 | 22.0
CCOc1ccc(N2C(=O)c3ccc(C(=O)OCc4c(C)noc4C)cc3C2=O)cc1 | 0.2 | -13.7 | 10.6 | 0.3 | -6.9
Cc1sc(NC(=O)CN(Cc2ccc(F)cc2)C(=O)C(C)C)c(C(N)=O)c1C | 0.4 | -12.6 | 7.7 | 0.4 | -15.7
COc1ccc(OC)c(CCNC(=O)c2cccc(NC(=O)C3=C(C)OCCS3)c2)c1 | 2.0 | -7.0 | 9.8 | 3.6 | 57.0*
Cc1cc(=O)c(C(=O)O)nn1-c1ccccc1 | 0.3 | -8.8 | 5.7 | -0.3 | -26.0
C[C@@H]1CN([C@H](C)CO)C(=O)c2cc(Br)cnc2O[C@H]1CN(C)C(=O)c1ccc(F)cc1 | . | . | 0.9 | . | -12.2
O=C(COC(=O)c1cc(=O)[nH]c2ccccc12)Nc1nc(-c2ccccc2)cs1 | -0.3 | 10.8 | 6.9 | 1.6 | 49.6*
COc1ccc(OC)c(N(CC(=O)NCCSCc2ccco2)S(=O)(=O)c2ccc(OC)c(OC)c2)c1 | -0.4 | -10.4 | 13.4 | 2.0 | 79.3*
O=C(CC(NC(=O)OCc1ccccc1)C(=O)O)OCc1ccccc1 (stereo not drawn) | -0.3 | -8.6 | 2.6 | 0.8 | 4.7
CC(C)(C)S(=O)N1Cc2cc(C(=O)NCC(F)(F)F)nc(-c3cccc(-c4cccc(F)c4)c3)c2[C@@H]1CCO (stereo partly drawn) | . | . | 14.7 | . | 50.8*
CCNC(=O)c1cc2c(c(-c3cccc(-c4cccc(C(=O)N(C)C)c4)c3)n1)[C@@H](CCO)N(S(=O)C(C)(C)C)C2 (stereo partly drawn) | . | . | -0.1 | . | 0.9
S=c1[nH]nc(-c2ccncc2)n1/N=C/C=C/c1ccccc1 | -0.3 | -4.9 | 3.5 | 0.0 | -7.0
O=C(Nc1ccc(S(=O)(=O)N2CCCCC2)cc1)c1ccncc1 | 4.2 | -17.9 | 10.7 | 5.4 | -0.5
Cc1[nH]c(C)c(S(=O)(=O)Nc2ccc(OC(F)(F)F)cc2)c1C(=O)N1CCCCC1 | 1.1 | -8.1 | 0.6 | 3.3 | -14.4
CCC(CC)c1nnc(NC(=O)Cc2c[nH]c3ccccc23)s1 | . | . | 32.9 | . | -13.2
Cc1cccc(OCc2nnc(SCC(=O)Nc3ccc(C)c(C)c3)o2)c1 | 1.3 | -7.6 | 4.9 | 1.6 | 54.3*
